From ChEMBL document CHEMBL3862037 (J Med Chem, 2016)
pKi: −log10 of the molar value.

Columns and labels:
[1] = biological target: Sodium-dependent dopamine transporter (Rattus norvegicus, UniProt P23977); assay: Displacement of [3H]WIN35,428 from DAT in Sprague-Dawley rat brain membranes incubated for 120 mins by radioligand binding assay; type: cell membranes, Membrane
[2] = organism: Rattus norvegicus; assay: Selectivity index, ratio of Ki for SERT in Sprague-Dawley rat brain stem membranes to Ki for DAT in Sprague-Dawley rat brain membranes; type: cell membranes
[3] = Displacement of [3H]nisoxetine from NET in Sprague-Dawley rat frontal cortex membranes incubated for 180 mins by radioligand binding assay; parameters: species or system Membrane
[4] = organism: Rattus norvegicus; assay: Selectivity index, ratio of Ki for NET in Sprague-Dawley rat frontal cortex membranes to Ki for DAT in Sprague-Dawley rat brain membranes; type: cell membranes
[5] = biological target: Sodium-dependent serotonin transporter (Rattus norvegicus, UniProt P31652); assay: Displacement of [3H]citalopram from SERT in Sprague-Dawley rat brain stem membranes incubated for 60 mins by radioligand binding assay; type: tissue-based
Chain of Sodium-dependent serotonin transporter (P31652 whole entry): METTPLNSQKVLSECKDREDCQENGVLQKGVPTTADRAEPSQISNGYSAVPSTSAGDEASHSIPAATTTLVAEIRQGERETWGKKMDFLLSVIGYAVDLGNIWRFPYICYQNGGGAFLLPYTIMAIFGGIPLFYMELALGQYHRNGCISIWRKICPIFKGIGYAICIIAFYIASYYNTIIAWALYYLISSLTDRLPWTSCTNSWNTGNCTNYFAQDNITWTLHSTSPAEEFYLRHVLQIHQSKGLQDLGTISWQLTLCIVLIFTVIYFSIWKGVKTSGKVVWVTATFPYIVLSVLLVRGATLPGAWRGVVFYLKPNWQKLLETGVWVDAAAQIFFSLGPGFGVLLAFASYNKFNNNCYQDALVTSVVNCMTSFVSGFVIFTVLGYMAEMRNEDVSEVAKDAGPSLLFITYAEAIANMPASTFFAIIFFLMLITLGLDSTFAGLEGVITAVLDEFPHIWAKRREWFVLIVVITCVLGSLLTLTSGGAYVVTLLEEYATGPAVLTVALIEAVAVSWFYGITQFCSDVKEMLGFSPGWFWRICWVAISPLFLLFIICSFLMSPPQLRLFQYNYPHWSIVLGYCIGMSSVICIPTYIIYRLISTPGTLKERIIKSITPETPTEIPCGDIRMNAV

[6] = Stability in mouse liver microsomes assessed as compound degradation at 10 uM in presence of NADPH regenerating system measured < 30 mins mins by LC/MS/MS method; type: ADME; conditions: 0.5 h
Procedure, shortened: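 Mouse liver microsomes (0.5 mg/mL) in 100 mM potassium phosphate pH 7.4 with NADPH regenerating system. Compound at 10 µM final; testosterone as positive control. Parent compound loss followed over time by LC/MS/MS on a C18 column with formic acid/acetonitrile gradient.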

[7] = biological target: T1, D(4) dopamine receptor (Homo sapiens, UniProt P21917); assay: Displacement of [3H]N-methylspiperone from human D4R expressed in HEK293 cell membranes incubated for 1 hr by radioligand binding assay
T1 sequence (P21917 whole entry): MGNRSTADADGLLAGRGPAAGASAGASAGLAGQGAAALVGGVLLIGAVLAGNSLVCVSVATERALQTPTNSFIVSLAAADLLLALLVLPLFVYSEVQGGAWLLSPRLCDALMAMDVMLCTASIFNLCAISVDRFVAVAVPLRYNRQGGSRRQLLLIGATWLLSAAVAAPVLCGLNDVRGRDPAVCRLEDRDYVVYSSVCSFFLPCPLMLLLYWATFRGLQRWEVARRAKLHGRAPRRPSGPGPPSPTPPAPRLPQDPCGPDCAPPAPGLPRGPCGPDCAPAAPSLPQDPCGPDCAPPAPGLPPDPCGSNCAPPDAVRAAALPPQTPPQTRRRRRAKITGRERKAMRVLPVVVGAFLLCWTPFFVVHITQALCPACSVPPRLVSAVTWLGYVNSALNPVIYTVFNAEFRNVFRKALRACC
Procedure, shortened: (§1)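 Membranes from HEK293 cells stably expressing human D2R (20 µg protein) or D4R (30 µg protein). Buffer: EBSS with 0.2 mM sodium metabisulfite and 0.4 nM [3H]N-methylspiperone. Test compound at 11 half-log dilutions (100 µM–100 pM or 10 µM–10 pM) in 30% DMSO vehicle. Incubated 1 h at room temperature; nonspecific binding with 10 µM butaclamol.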

[8] = biological target: D(2) dopamine receptor (Homo sapiens, UniProt P14416); assay: Displacement of [3H]N-methylspiperone from human D2R expressed in HEK293 cell membranes incubated for 1 hr by radioligand binding assay; procedure, shortened: as §1
Chain of D(2) dopamine receptor (P14416 whole entry): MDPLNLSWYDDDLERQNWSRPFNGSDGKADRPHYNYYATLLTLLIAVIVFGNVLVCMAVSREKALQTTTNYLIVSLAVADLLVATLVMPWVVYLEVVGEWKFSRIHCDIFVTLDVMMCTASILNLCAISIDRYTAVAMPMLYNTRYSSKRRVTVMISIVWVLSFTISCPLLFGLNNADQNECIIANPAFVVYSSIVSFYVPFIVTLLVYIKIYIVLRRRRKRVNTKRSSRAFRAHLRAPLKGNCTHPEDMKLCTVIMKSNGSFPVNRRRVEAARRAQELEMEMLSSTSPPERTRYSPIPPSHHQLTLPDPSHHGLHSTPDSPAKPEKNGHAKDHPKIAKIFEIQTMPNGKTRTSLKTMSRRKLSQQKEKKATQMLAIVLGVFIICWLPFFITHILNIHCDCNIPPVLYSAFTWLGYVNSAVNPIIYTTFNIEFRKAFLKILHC

[9] = biological target: Sigma non-opioid intracellular receptor 1 (Cavia porcellus, UniProt Q60492); assay: Displacement of [3H](+)-pentazocine from sigma1 receptor in whole-guinea pig brain minus cerebellum homogenates incubated for 120 mins by radioligand binding assay
Chain of Sigma non-opioid intracellular receptor 1 (Q60492 whole entry): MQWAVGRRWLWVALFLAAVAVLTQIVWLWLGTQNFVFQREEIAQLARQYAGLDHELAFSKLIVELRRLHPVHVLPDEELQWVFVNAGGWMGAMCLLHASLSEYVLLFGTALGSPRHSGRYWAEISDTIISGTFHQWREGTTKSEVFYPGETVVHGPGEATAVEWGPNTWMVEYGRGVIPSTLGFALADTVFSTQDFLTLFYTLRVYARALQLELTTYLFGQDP
Procedure, shortened: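 Guinea pig whole-brain (minus cerebellum) membranes, 8.0 mg OWW per tube, in 50 mM Tris-HCl pH 8.0 with 3 nM [3H](+)-pentazocine. Incubated 120 min at room temperature. Nonspecific binding defined by haloperidol. Stopped by GF/B filtration and scintillation counting. IC50 from nonlinear regression, converted to Ki. At least three independent experiments, each in triplicate.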

[10] = biological target: D(3) dopamine receptor (Homo sapiens, UniProt P35462); assay: Displacement of [3H]N-methylspiperone from human D3R expressed in HEK293 cell membranes incubated for 1 hr by radioligand binding assay
Chain of D(3) dopamine receptor (P35462 whole entry): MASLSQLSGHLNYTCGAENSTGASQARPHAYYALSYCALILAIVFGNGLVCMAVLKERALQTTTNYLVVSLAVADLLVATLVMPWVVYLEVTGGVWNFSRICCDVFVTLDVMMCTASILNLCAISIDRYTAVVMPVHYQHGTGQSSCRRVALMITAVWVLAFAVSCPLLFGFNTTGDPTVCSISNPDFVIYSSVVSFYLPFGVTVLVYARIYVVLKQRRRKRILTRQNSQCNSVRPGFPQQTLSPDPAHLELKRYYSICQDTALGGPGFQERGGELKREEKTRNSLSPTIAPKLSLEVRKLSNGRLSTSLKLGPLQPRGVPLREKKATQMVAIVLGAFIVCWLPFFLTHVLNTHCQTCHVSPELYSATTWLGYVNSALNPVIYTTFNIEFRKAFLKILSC

Chain of Sodium-dependent dopamine transporter (P23977 whole entry): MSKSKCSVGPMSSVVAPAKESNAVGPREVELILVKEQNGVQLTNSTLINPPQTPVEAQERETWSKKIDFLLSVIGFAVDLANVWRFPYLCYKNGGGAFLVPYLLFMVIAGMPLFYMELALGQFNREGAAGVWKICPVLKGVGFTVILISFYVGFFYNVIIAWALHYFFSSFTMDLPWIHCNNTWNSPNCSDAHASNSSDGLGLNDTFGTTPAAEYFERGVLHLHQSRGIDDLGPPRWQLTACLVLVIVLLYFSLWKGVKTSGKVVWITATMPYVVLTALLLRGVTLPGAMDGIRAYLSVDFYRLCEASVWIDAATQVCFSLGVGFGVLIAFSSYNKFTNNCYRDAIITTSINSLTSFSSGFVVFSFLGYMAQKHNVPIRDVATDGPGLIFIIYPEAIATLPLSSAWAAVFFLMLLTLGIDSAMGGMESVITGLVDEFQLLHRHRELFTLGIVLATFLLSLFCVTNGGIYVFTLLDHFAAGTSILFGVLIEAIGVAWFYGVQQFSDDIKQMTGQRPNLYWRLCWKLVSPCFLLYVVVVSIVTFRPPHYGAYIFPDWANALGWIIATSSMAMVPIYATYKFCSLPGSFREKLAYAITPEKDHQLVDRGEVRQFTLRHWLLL

SMILES | pKi [1] | Ratio Ki [2] | pKi [3] | Ratio Ki [4] | pKi [5] | Stability [6] | pKi [7] | pKi [8] | pKi [9] | pKi [10]
CC(O)CN1CCN(CCSC(c2cccc(Cl)c2)c2cccc(Cl)c2)CC1 (stereo unspecified) | 6.84 | > 100 | 4.50 | > 100 | 4.97 | – | – | – | – | –
CCCN1CCN(C(=O)C[S+]([O-])C(c2ccc(F)cc2)c2ccc(F)cc2)CC1 (stereo unspecified) | 6.55 | > 100 | – | > 100 | 4.84 | – | – | – | – | –
[O-][S+](CCN1CCN(Cc2ccc(F)cc2)CC1)C(c1ccc(F)cc1)c1ccc(F)cc1 (stereo unspecified) | 8.01 | > 100 | < 4.30 | > 100 | 5.07 | Unstable | – | – | – | –
Fc1ccc(C(SCCN2CCN(Cc3ccc(C(F)(F)F)cc3)CC2)c2ccc(F)cc2)cc1 | 7.58 | > 100 | 4.81 | > 100 | 5.69 | – | – | – | – | –
CCCN1CCN(C(=O)CSC(c2ccc(F)cc2)c2ccc(F)cc2)CC1 | 6.56 | > 100 | – | > 100 | 5.22 | – | – | – | – | –
CC(O)CN1CCN(CCSC(c2ccccc2)c2ccccc2)CC1 (stereo unspecified) | – | > 100 | – | > 100 | – | – | – | – | – | –
O=C(CSC(c1ccc(F)cc1)c1ccc(F)cc1)N1CCN(CCCc2ccccc2)CC1 | 7.54 | > 100 | 4.69 | > 100 | 5.50 | – | – | – | – | –
CC(O)CN1CCN(C(=O)C[S+]([O-])C(c2ccc(F)cc2)c2ccc(F)cc2)CC1 (stereo unspecified) | 6.12 | > 100 | – | > 100 | 4.48 | – | – | – | – | –
[O-][S+](CCN1CCN(CCCc2ccccc2)CC1)C(c1ccccc1)c1ccccc1 (stereo unspecified) | – | > 100 | – | > 100 | 5.13 | – | – | – | – | –
CC(O)CN1CCN(C(=O)CSC(c2cccc(Cl)c2)c2cccc(Cl)c2)CC1 (stereo unspecified) | 6.04 | > 100 | < 4.30 | > 100 | – | – | – | – | – | –
Fc1ccc(C(SCCN2CCN(CCCc3ccccc3)CC2)c2ccc(F)cc2)cc1 | – | > 100 | – | > 100 | – | – | – | – | – | –
O=C(C[S+]([O-])C(c1ccc(F)cc1)c1ccc(F)cc1)N1CCN(Cc2ccc(Cl)cc2)CC1 (stereo unspecified) | 7.25 | > 100 | 4.20 | > 100 | 5.02 | – | – | – | – | –
CC(O)CN1CCN(C(=O)C[S+]([O-])C(c2cccc(Cl)c2)c2cccc(Cl)c2)CC1 (stereo unspecified) | 5.86 | > 100 | < 4.30 | > 100 | – | – | – | – | – | –
CC(O)CN1CCN(C(=O)CSC(c2ccc(F)cc2)c2ccc(F)cc2)CC1 (stereo unspecified) | 6.67 | > 100 | – | > 100 | 4.94 | Unstable | – | – | – | –
Fc1ccc(C(SCCN2CCN(Cc3ccccc3)CC2)c2ccc(F)cc2)cc1 | 8.13 | > 100 | 5.08 | > 100 | 6.02 | – | – | – | – | –
[O-][S+](CCN1CCN(Cc2ccccc2)CC1)C(c1ccc(F)cc1)c1ccc(F)cc1 (stereo unspecified) | 7.57 | > 100 | 4.34 | > 100 | 4.95 | – | – | – | – | –

SMILES | pKi [1] | Ratio Ki [2] | pKi [3] | Ratio Ki [4] | pKi [5] | Stability [6] | pKi [7] | pKi [8] | pKi [9] | pKi [10]
CCCCN1C2CCC1CC(OC(c1ccc(F)cc1)c1ccc(F)cc1)C2 (stereo unspecified) | 7.98 | – | 5.78 | – | – | – | 6.23 | 7.17 | 8.62 | 7.46
Fc1ccc(CN2CCN(CCSC(c3ccc(F)cc3)c3ccc(F)cc3)CC2)cc1 | 8.30 | > 100 | 5.16 | > 100 | 6.33 | – | – | – | – | –
O=C(C[S+]([O-])C(c1ccc(F)cc1)c1ccc(F)cc1)N1CCN(CCCc2ccccc2)CC1 (stereo unspecified) | 7.42 | > 100 | 4.92 | > 100 | 5.88 | Unstable | – | – | – | –
CC(O)CN1CCN(CC[S+]([O-])C(c2ccccc2)c2ccccc2)CC1 (stereo unspecified) | – | > 100 | – | > 100 | – | – | – | – | – | –
CCc1cc(Cl)c(OC)c(C(=O)NC[C@@H]2CCCN2CC)c1O [ETICLOPRIDE] | – | – | – | – | – | – | 7.15 | 9.59 | – | –
O=C(CSC(c1ccc(F)cc1)c1ccc(F)cc1)N1CCN(Cc2ccc(Cl)cc2)CC1 | 7.23 | > 100 | – | > 100 | 5.66 | – | – | – | – | –
[O-][S+](CCN1CCN(Cc2ccc(Cl)cc2)CC1)C(c1ccc(F)cc1)c1ccc(F)cc1 (stereo unspecified) | 8.12 | > 100 | < 4.30 | > 100 | 5.31 | Unstable | – | – | – | –
O=C(C[S+]([O-])C(c1ccc(F)cc1)c1ccc(F)cc1)N1CCN(Cc2ccc(F)cc2)CC1 (stereo unspecified) | 7.13 | > 100 | – | > 100 | 4.63 | Unstable | – | – | – | –
c1ccc(CCCN2CCN(CCSC(c3ccccc3)c3ccccc3)CC2)cc1 | – | > 100 | – | > 100 | – | – | – | – | – | –
O=C(CSC(c1ccc(F)cc1)c1ccc(F)cc1)N1CCN(Cc2ccc(F)cc2)CC1 | 7.27 | > 100 | – | > 100 | 5.21 | – | – | – | – | –
Fc1ccc(C(SCCN2CCN(Cc3ccc(Cl)cc3)CC2)c2ccc(F)cc2)cc1 | 7.71 | > 100 | 5.13 | > 100 | 6.04 | – | – | – | – | –
[O-][S+](CCN1CCN(CC(O)Cc2ccccc2)CC1)C(c1ccccc1)c1ccccc1 (stereo unspecified) | – | > 100 | – | > 100 | – | Unstable | – | – | – | –
CC(O)CN1CCN(CC[S+]([O-])C(c2cccc(Cl)c2)c2cccc(Cl)c2)CC1 (stereo unspecified) | 6.39 | > 100 | < 4.30 | > 100 | 4.23 | – | – | – | – | –
OC(Cc1ccccc1)CN1CCN(CCSC(c2ccc(F)cc2)c2ccc(F)cc2)CC1 (stereo unspecified) | – | > 100 | – | > 100 | – | – | – | – | – | –
[O-][S+](CCN1CCN(Cc2ccc(C(F)(F)F)cc2)CC1)C(c1ccc(F)cc1)c1ccc(F)cc1 (stereo unspecified) | 7.40 | > 100 | < 4.30 | > 100 | 5.17 | Unstable | – | – | – | –
